Source: ChEMBL document CHEMBL3351414, “Novel 9'-substituted-noscapines: synthesis with Suzuki cross-coupling, structure elucidation and biological evaluation” (Eur J Med Chem, 2014)
The source made the active and inactive calls. No cut-off for these calls is given here.

Assays:
PBL [1] = test: Cytotoxicity against PHA-stimulated human PBLs assessed as reduction in cell growth; format: cell-based
Summary of the method: (§1)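 Peripheral blood lymphocytes from healthy donors, tested either resting (no PHA) or PHA-stimulated. Value is the concentration reducing cell growth by 50%, mean ± SEM of three separate experiments.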

Tubulin [2] = biological target: T1, Tubulin (Bos taurus, UniProt Q6B856+Q862L2+Q862F3); test: Inhibition of bovine brain tubulin assessed as extent of assembly preincubated for 15 mins by turbidimetry
Summary of the method: (§2)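 Bovine brain tubulin at 10 µM (1.0 mg/mL) in 0.8 M monosodium glutamate pH 6.6 with 4% DMSO and varying compound was preincubated 15 min at 30 °C, then chilled. GTP was added to 0.4 mM final and the temperature jumped from 0 to 30 °C. Turbidity was followed at 350 nm, scoring either maximum rate or extent of assembly at 20 min.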

Tubulin [3] = biological target: T1, Tubulin; test: Inhibition of bovine brain tubulin assessed as rate of assembly preincubated for 15 mins by turbidimetry; summary of the method: as §2
HeLa [4] = test: Effect on cell morphology in human HeLa cells at 25 uM after 24 hrs using phalloidin staining by confocal microscopy; format: functional, cell-based
Summary of the method: (§3)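 After 24 h at 25 µM, HeLa cells were stained with anti-PCM1 and Alexa-conjugated secondary antibody, with phalloidin-tetramethylrhodamine B for actin and DAPI for nuclei. Cells were imaged by confocal microscopy at 60×.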

HeLa [5] = test: Effect on cell morphology in human HeLa cells assessed as disorganization of actin filament at 25 uM after 24 hrs by confocal microscopy relative to control; format: functional, cell-based; summary of the method: as §3
HeLa [6] = test: Cell cycle arrest in human HeLa cells assessed as accumulation at G2/M phase after 24 hrs by flow cytometry; format: functional, cell-based
Summary of the method: (§4)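 5×10^5 HeLa or Jurkat cells exposed to graded compound concentrations for 24 h. Cells were fixed in ice-cold 70% ethanol, lysed with RNase A/0.1% Triton X-100 buffer and stained with propidium iodide. DNA content was read by flow cytometry. Phase percentages are mean ± SEM of three independent experiments.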

HeLa [7] = test: Cell cycle arrest in human HeLa cells assessed as accumulation at G2/M phase at 10 to 25 uM after 24 hrs by flow cytometry; format: functional, cell-based; summary of the method: as §4
HeLa [8] = test: Cell cycle arrest in human HeLa cells assessed as accumulation at G2/M phase at 25 uM after 24 hrs by flow cytometry; format: functional; summary of the method: as §4
HeLa [9] = test: Induction of apoptosis in human HeLa cells assessed as viable cells at 25 uM after 24 hrs using Annexin-V/PI staining by flow cytometry (reference value: 86.7 %); format: functional; details: read-out: Activity
HeLa [10] = test: Induction of apoptosis in human HeLa cells assessed as early apoptotic cells at 25 uM after 24 hrs using Annexin-V/PI staining by flow cytometry (reference value: 5.26 %); format: functional
HeLa [11] = test: Induction of apoptosis in human HeLa cells assessed as late apoptotic cells at 25 uM after 24 hrs using Annexin-V/PI staining by flow cytometry (reference value: 4.31 %); format: functional
HeLa [12] = test: Induction of apoptosis in human HeLa cells assessed as late necrotic cells at 25 uM after 24 hrs using Annexin-V/PI staining by flow cytometry (reference value: 3.70 %); format: functional
HeLa [13] = test: Induction of apoptosis in human HeLa cells after 24 to 48 hrs using Annexin-V/PI staining by flow cytometry; format: functional, cell-based
HeLa [14] = test: Induction of apoptosis in human HeLa cells at 6.2 to 50 uM using Annexin-V/PI staining by flow cytometry; format: functional, cell-based; details: TDE = time-dependent effect
HeLa [15] = test: Induction of apoptosis in human HeLa cells assessed as mitochondrial membrane depolarization after 24 to 48 hrs using JC-1 staining-based fluorescence assay; format: functional, cell-based
Summary of the method: (§5)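 Mitochondrial membrane potential was read with the JC-1 dye in HeLa cells after 24 or 48 h at graded concentrations. Data are mean ± SEM of three independent experiments.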

HeLa [16] = test: Induction of apoptosis in human HeLa cells assessed as mitochondrial membrane depolarization at 6.2 to 50 uM using JC-1 staining-based fluorescence assay; format: functional, cell-based; details: TDE = time-dependent effect; summary of the method: as §5
HeLa [17] = test: Induction of apoptosis in human HeLa cells assessed as caspase 3 cleavage at 25 uM after 24 to 48 hrs by Western blot analysis; format: functional, cell-based
Summary of the method: (§6)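 HeLa cells treated 24 or 48 h at 25 µM, then lysed. 20 µg protein per lane was run on SDS-PAGE and transferred to PVDF. Membranes were probed 2 h at room temperature for cleaved caspase-9, caspase-3, cleaved PARP, Bcl-2, Mcl-1 or Bax, with peroxidase secondary antibody and ECL. β-Actin reprobe served as loading control.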

HeLa [18] = test: Induction of apoptosis in human HeLa cells assessed as caspase 9 cleavage at 25 uM after 24 to 48 hrs by Western blot analysis; format: functional, cell-based; summary of the method: as §6
HeLa [19] = test: Induction of apoptosis in human HeLa cells assessed as PARP cleavage at 25 uM after 24 to 48 hrs by Western blot analysis; format: functional, cell-based; summary of the method: as §6
HeLa [20] = test: Induction of apoptosis in human HeLa cells assessed as reduction in Bcl-2 expression at 25 uM after 24 hrs by Western blot analysis; format: functional, cell-based; summary of the method: as §6
HeLa [21] = test: Induction of apoptosis in human HeLa cells assessed as reduction in Bcl-2 expression at 25 uM after 48 hrs by Western blot analysis; format: functional, cell-based; summary of the method: as §6
HeLa [22] = test: Induction of apoptosis in human HeLa cells assessed as reduction in Mcl-1 expression at 25 uM after 48 hrs by Western blot analysis; format: functional, cell-based; summary of the method: as §6
HeLa [23] = test: Antiproliferative activity against human HeLa cells assessed as reduction in cell viability after 72 hrs by MTT assay; format: functional, cell-based
Summary of the method: (§7)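 Cells kept in RPMI-1640 (Jurkat, SEM, RS4;11) or DMEM (A549, HeLa, IGROV-1, HT-29) with 10% FBS plus penicillin/streptomycin. 8×10^3 cells per well were left 18 h at 37 °C in 5% CO2. Medium was then replaced with fresh medium holding graded compound concentrations from 10 mM DMSO stocks. Cells were incubated 72 h and viability read by MTT. IC50 is the mean ± SEM from dose–response curves of at least three independent experiments.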

Jurkat = test: Antiproliferative activity against human Jurkat cells assessed as reduction in cell viability after 72 hrs by MTT assay; format: functional, cell-based; summary of the method: as §7
[24] = Antiproliferative activity against human SEM cells assessed as reduction in cell viability after 72 hrs by MTT assay; format: functional, cell-based; summary of the method: as §7
CCRF-CEM = test: Antiproliferative activity against human CEM cells assessed as reduction in cell viability after 72 hrs by MTT assay; format: functional, cell-based
LoVo = test: Antiproliferative activity against human LoVo cells assessed as reduction in cell viability after 72 hrs by MTT assay; format: functional, cell-based
HT-29 = test: Antiproliferative activity against human HT-29 cells assessed as reduction in cell viability after 72 hrs by MTT assay; format: functional, cell-based; details: HT-29, 72 h; summary of the method: as §7
A549 = test: Antiproliferative activity against human A549 cells assessed as reduction in cell viability after 72 hrs by MTT assay; format: functional, cell-based; details: A549, 72 h; summary of the method: as §7
IGROV-1 = test: Antiproliferative activity against human IGROV1 cells assessed as reduction in cell viability after 72 hrs by MTT assay; format: functional, cell-based; details: IGROV-1, 72 h; summary of the method: as §7
PBL [25] = test: Cytotoxicity against resting human PBLs assessed as reduction in cell growth; format: cell-based; summary of the method: as §1
Tubulin (Bos taurus) = Tubulin (Bos taurus) (UniProt Q6B856+Q862L2+Q862F3); test: Displacement of [3H]colchicine from bovine brain tubulin at 500 uM after 10 mins by liquid scintillation counting

SMILES | IC50 (PBL [1]) | IC50 (Tubulin [2]) | IC50 (Tubulin [3]) | Activity (HeLa [4]) | Activity (HeLa [5]) | Activity (HeLa [6]) | Activity (HeLa [7]) | Activity (HeLa [8]) | viability at 25 µM (HeLa [9]) | Activity (HeLa [10]) | Activity (HeLa [11]) | Activity (HeLa [12]) | Activity (HeLa [13]) | Activity (HeLa [14]) | Activity (HeLa [15]) | Activity (HeLa [16]) | Activity (HeLa [17]) | Activity (HeLa [18]) | Activity (HeLa [19]) | Activity (HeLa [20]) | further results
COc1ccc2c(c1OC)C(=O)O[C@@H]2[C@H]1c2c(c(-c3ccc(C)cc3)c3c(c2OC)OCO3)CCN1C | > 200 µM | 120 µM | 45 µM | Active | Active | Dose-dependent effect | Active | >80% | 5.88% | 14.3% | 22.9% | 11.1% | Dose-dependent effect | tde | Dose-dependent effect | tde | Active | Active | Active | inactive | Activity (HeLa [21]): Active; Activity (HeLa [22]): Active; IC50 (HeLa [23]): 12.8 µM; IC50 (Jurkat): 5.1 µM; IC50 [24]: 7.4 µM; IC50 (CCRF-CEM): 11.8 µM; IC50 (LoVo): 41.8 µM; IC50 (HT-29): 24.9 µM; IC50 (A549): 22.2 µM; IC50 (IGROV-1): 66.3 µM; IC50 (PBL [25]): > 200 µM; inhibition (Tubulin (Bos taurus)): 64%
COc1ccc2c(c1OC)C(=O)O[C@@H]2[C@H]1c2c(c(C)c3c(c2OC)OCO3)CCN1C | > 200 µM | > 400 µM | 220 µM | Active | Active | Dose-dependent effect | Active | >80% | 9.8% | 12.5% | 13.9% | 17.1% | Dose-dependent effect | tde | Dose-dependent effect | tde | Active | Active | Active | Active | Activity (HeLa [21]): Active; Activity (HeLa [22]): Active; IC50 (HeLa [23]): 5.2 µM; IC50 (Jurkat): 5.9 µM; IC50 [24]: 4.3 µM; IC50 (CCRF-CEM): 8.8 µM; IC50 (LoVo): 66.3 µM; IC50 (HT-29): 34 µM; IC50 (A549): > 100 µM; IC50 (IGROV-1): 62.4 µM; IC50 (PBL [25]): > 200 µM; inhibition (Tubulin (Bos taurus)): 39%
COc1ccc2c(c1OC)C(=O)O[C@@H]2[C@H]1c2c(c(Br)c3c(c2OC)OCO3)CCN1C | 92.2 µM | > 400 µM | > 400 µM | Active | Active | Dose-dependent effect | Active | >80% | 76.8% | 57.3% | 44.7% | 53.7% | Dose-dependent effect | tde | Dose-dependent effect | tde | Active | Active | Active | Active | Activity (HeLa [21]): Active; Activity (HeLa [22]): Active; IC50 (HeLa [23]): 2.6 µM; IC50 (Jurkat): 3 µM; IC50 [24]: 1.8 µM; IC50 (CCRF-CEM): 2.8 µM; IC50 (LoVo): 42.8 µM; IC50 (HT-29): 18.7 µM; IC50 (A549): 73.9 µM; IC50 (IGROV-1): 78.2 µM; IC50 (PBL [25]): > 200 µM; inhibition (Tubulin (Bos taurus)): 34%
